Calls of active or inactive are those of the source. The rule behind the calls is not given here.
Columns and labels:
K562 = experiment: Cytotoxicity against human K562 cells; format: functional, cell-based
HL-60 = experiment: Cytotoxicity against human HL60 cells; format: functional, cell-based
MDA-MB-231 = experiment: Cytotoxicity against human MDA-MB-231 cells; format: functional, cell-based
Bel-7402 = experiment: Cytotoxicity against human Bel7402 cells; format: functional, cell-based
Escherichia coli = experiment: Antibacterial activity against Escherichia coli by well diffusion method; format: functional, organism-based
How it was run: (§1)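 Agar well diffusion test run against E. coli and S. aureus, with chloromycetin as the positive control.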

Staphylococcus aureus = experiment: Antibacterial activity against Staphylococcus aureus by well diffusion method; format: functional, organism-based; how it was run: as §1
[1] = Toxicity in brine shrimp; format: organism-based; details: artemia salina, in vivo; read-out: LD50 (the source's name)
How it was run: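 Lethality test using brine shrimp (Artemia salina).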

Structure (SMILES) | Activity (K562) | Activity (HL-60) | Activity (MDA-MB-231) | Activity (Bel-7402) | Activity (Escherichia coli) | Activity (Staphylococcus aureus) | LC50 [1] [µM]
C=C(C)[C@H]1CC[C@](C)(/C=C/c2ccc3c(c2O)[C@@](O)(c2ccccc2)[C@H](OC)C(=O)N3)O1 | inactive | inactive | inactive | inactive | inactive | inactive | –
CO[C@@H]1C(=O)Nc2ccc(CC=C(C)C)c(O)c2[C@@]1(O)c1ccccc1 | inactive | inactive | inactive | inactive | inactive | inactive | 4.5
O=C1Nc2ccccc2[C@@](O)(c2ccc(O)cc2)[C@@H]1O | inactive | inactive | inactive | inactive | inactive | inactive | –
CO[C@@H]1C(=O)Nc2ccccc2[C@@]1(O)c1ccccc1 | inactive | inactive | inactive | inactive | inactive | inactive | –
CO[C@@H]1C(=O)Nc2ccc(/C=C/[C@@]3(C)CC[C@H](C(C)(C)O)O3)c(O)c2[C@@]1(O)c1ccccc1 | inactive | inactive | inactive | inactive | inactive | inactive | 7.1
CO[C@@H]1C(=O)Nc2ccc(O)cc2[C@@]1(O)c1ccccc1 | inactive | inactive | inactive | inactive | inactive | inactive | –
CO[C@@H]1C(=O)Nc2ccc(/C=C/[C@]3(C)CCC(=O)[C@@H](C)C3)c(O)c2[C@@]1(O)c1ccccc1 [AFLAQUINOLONE A] | – | – | – | – | – | – | 5.5
